# Reference: PubChem BioAssay AID588575 (Sanford-Burnham Center for Chemical Genomics, 2011)
# pIC50: −log10 of the molar value. The source made the active and inactive calls.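 Rule for the calls: active = IC50 at or below 20 µM; inactive = the rest.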
# Target: Bcl-2-like protein 10 (Homo sapiens) (UniProt Q9HD36)
# Experiment: small molecules blocking Bcl-B/Bim BH3 binding – biochemical, fluorescence polarization, GST-Bcl-B, FITC-Bim, SAR follow-up (AID 588575)
# Details: GST-Bcl-B / FITC-Bim peptide
# Outline: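 Test system – purified GST-Bcl-B fusion, E. coli-expressed, missing ~20-residue C-terminal transmembrane segment · Medium – 25 mM HEPES-KOH buffer pH 7.5, 0.005% Tween-20, 1 mM TCEP · Timing – 20 min at 4 °C preincubation, 10 min probe step at room temperature · Technique – fluorescence polarization, excitation 485 nm, emission 530 nm · Measure – IC50 via sigmoidal curve fitting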
# Bcl-2-like protein 10 (Homo sapiens), sequence (Q9HD36 whole entry, looked up): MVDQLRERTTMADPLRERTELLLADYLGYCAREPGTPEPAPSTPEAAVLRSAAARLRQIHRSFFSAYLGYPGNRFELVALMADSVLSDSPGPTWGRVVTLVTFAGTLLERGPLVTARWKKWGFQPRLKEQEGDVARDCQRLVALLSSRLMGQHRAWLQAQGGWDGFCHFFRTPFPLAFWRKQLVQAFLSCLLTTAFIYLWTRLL
IC50,pIC50,Compound
> 20 µM (inactive),–,Cc1ccc2c(c1)-c1c(c(=O)n(Cc3ccccc3)c3nncn13)C(C)(C)C2
> 20 µM (inactive),–,COc1ccc2c(c1)-c1c(c(=O)n(Cc3ccc(Cl)cc3)c3nncn13)C(C)(C)C2
> 20 µM (inactive),–,O=c1[nH]c(CN2CCOCC2)nc2c1C1(CCCC1)Cc1ccccc1-2
–,5.28,O=c1c2c(n3cnnc3n1Cc1ccccc1)-c1ccccc1CC21CCCC1
> 20 µM (inactive),–,O=C1CC(c2ccc(F)cc2)CC2=C1C(c1cccc(Cl)c1)n1ncnc1N2 (stereo not drawn)
> 20 µM (inactive),–,O=C1CCCC2=C1C(c1cc(Br)ccc1F)n1ncnc1N2 (stereo not drawn)
–,5.68,O=c1c2c(n3nnnc3n1Cc1ccc(Cl)cc1)-c1ccccc1CC21CCCC1
> 20 µM (inactive),–,CC1(C)CC(n2c(=S)[nH]c3c(c2=O)C2(CCCC2)Cc2ccccc2-3)CCO1 (stereo not drawn)
> 20 µM (inactive),–,O=c1c2ccccc2nc2n1C1(CCCCC1)Cc1ccccc1-2
> 20 µM (inactive),–,O=c1c2c(n3cnnc3n1Cc1ccccc1)-c1ccccc1CC21CCCCC1
> 20 µM (inactive),–,O=c1c2c(n3cnnc3n1C1CCCCC1)-c1ccccc1CC21CCCCC1
> 20 µM (inactive),–,C=C(C)Cn1c(=O)c2c(n3nnnc13)-c1ccccc1CC21CCCC1
> 20 µM (inactive),–,CC1(C)Cc2ccccc2-c2c1c(=O)n(Cc1ccccc1)c1nnnn21
> 20 µM (inactive),–,COc1ccc2c(c1)-c1c(c(=O)n(Cc3ccc(Cl)cc3)c3nncn13)C1(CCCC1)C2
–,5.47,O=c1c2c(n3cnnc3n1Cc1ccc(Cl)cc1)-c1ccccc1CC21CCCC1
–,4.87,Cc1ccc2c(c1)-c1c(c(=O)n(Cc3ccccc3)c3nnnn13)C1(CCCCC1)C2
–,5.09,Cc1ccc2c(c1)-c1c(c(=O)n(Cc3ccc(F)cc3)c3nnnn13)C1(CCCCC1)C2

IC50,pIC50,Compound
–,5.39,COc1ccc2c(c1)-c1c(c(=O)n(Cc3ccccc3)c3nnnn13)C(C)(C)C2
> 20 µM (inactive),–,C=C(C)Cn1c(=O)c2c(n3cnnc13)-c1ccccc1CC21CCCC1
> 20 µM (inactive),–,O=c1c2c(n3nnnc3n1-c1ccccc1)-c1ccccc1CC21CCCC1
–,5.31,Cc1ccc2c(c1)-c1c(c(=O)n(Cc3ccccc3)c3nncn13)C1(CCCCC1)C2
> 20 µM (inactive),–,Cn1c(=O)c2c(n3cnnc13)-c1ccccc1CC21CCCC1
> 20 µM (inactive),–,O=c1c2c(nc3n1CCS3)-c1ccccc1CC21CCCCC1
> 20 µM (inactive),–,O=c1c2ccccc2nc2n1C1(CCCC1)Cc1ccccc1-2
–,5.81,O=c1c2c(n3nnnc3n1Cc1ccc(F)cc1)-c1ccccc1CC21CCCC1
> 20 µM (inactive),–,COc1ccc2c(c1)-c1c(c(=O)n(Cc3ccc(F)cc3)c3nnnn13)C(C)(C)C2
–,5.48,O=c1c2c(n3nnnc3n1Cc1ccccc1)-c1ccccc1CC21CCCC1
> 20 µM (inactive),–,COc1ccc2c(c1)-c1c(c(=O)n(Cc3ccccc3)c3nncn13)C(C)(C)C2
> 20 µM (inactive),–,Cn1c(=S)[nH]c2c(c1=O)C1(CCCCC1)Cc1ccccc1-2
–,6.22,Cc1ccc2c(c1)-c1c(c(=O)n(Cc3ccc(F)cc3)c3nncn13)C1(CCCCC1)C2
> 20 µM (inactive),–,COc1ccc2c(c1)-c1c(c(=O)n(Cc3ccccc3)c3nnnn13)C1(CCCC1)C2
> 20 µM (inactive),–,Cc1ccc2c(c1)-c1c(c(=O)n(Cc3ccc(Cl)cc3)c3nncn13)C1(CCCCC1)C2
> 20 µM (inactive),–,CC1CC(=O)C2=C(C1)Nc1ncnn1C2c1cccnc1 (stereo not drawn)

# Further lines, the compound ahead of its results:
Compound,IC50,pIC50
O=c1c2cnc3ncnn3c2ccn1CCc1cnc[nH]1,> 20 µM (inactive),–
O=C1CC(c2ccccc2F)c2c(n3ncnc3[nH]c2=O)N1 (stereo not drawn),> 20 µM (inactive),–
COc1ccc2c(c1)-c1c(c(=O)n(Cc3ccc(Cl)cc3)c3nnnn13)C1(CCCC1)C2,> 20 µM (inactive),–
Cc1ccc2c(c1)-c1c(c(=O)n(Cc3ccc(Cl)cc3)c3nnnn13)C1(CCCCC1)C2,> 20 µM (inactive),–
O=c1c2c(n3nnnc3n1Cc1ccccc1)-c1cc(F)ccc1CC21CCCCC1,–,6.11
O=c1c2c(nc3[nH]ncn13)-c1ccccc1CC21CCCC1,> 20 µM (inactive),–
Cn1c(NCCO)nc2c(c1=O)C1(CCCCC1)Cc1ccccc1-2,> 20 µM (inactive),–
O=c1c2cnc3nc(-c4ccccc4)nn3c2ccn1CCc1cnc[nH]1,> 20 µM (inactive),–
COc1ccc2c(c1)-c1c(c(=O)n(Cc3ccc(F)cc3)c3nncn13)C(C)(C)C2,> 20 µM (inactive),–
Cc1ccc2c(c1)-c1c(c(=O)n(Cc3ccccc3)c3nnnn13)C(C)(C)C2,–,5.24
c1ccc(OCc2nc3c4c(ncn3n2)-c2ccccc2CC42CCCC2)cc1,> 20 µM (inactive),–
CC1(C)Cc2ccccc2-c2c1c(=O)n(Cc1ccccc1)c1nncn21,> 20 µM (inactive),–
O=c1c2c(-c3ccccc3)n3ncnc3nc2ccn1-c1ccccc1,> 20 µM (inactive),–
CC1(C)Cc2ccccc2-c2nc3nn[nH]n3c(=O)c21,> 20 µM (inactive),–
O=c1c2c(n3nnnc3n1Cc1ccccc1)-c1ccccc1CC21CCCCC1,–,5.38
O=c1c2c(-c3ccccc3)n3ncnc3nc2ccn1-n1cnnc1,> 20 µM (inactive),–
O=c1c2c(nc3[nH]ncn13)-c1ccccc1CC21CCCCC1,> 20 µM (inactive),–
COc1ccc(Cn2c(=O)c3c(n4nnnc24)-c2cc(C)ccc2CC3(C)C)cc1,–,5.40
O=c1[nH]c(CN2CCCC2)nc2c1C1(CCCC1)Cc1ccccc1-2,> 20 µM (inactive),–
COc1ccc2c(c1)-c1c(c(=O)n(Cc3ccccc3)c3nncn13)C1(CCCC1)C2,> 20 µM (inactive),–
COc1ccc(Cn2c(=O)c3c(n4cnnc24)-c2cc(C)ccc2CC3(C)C)cc1,–,5.08
O=c1[nH]c(NCCCO)nc2c1C1(CCCCC1)Cc1ccccc1-2,> 20 µM (inactive),–
COc1ccc2c(c1)-c1c(c(=O)n(Cc3ccc(Cl)cc3)c3nnnn13)C(C)(C)C2,> 20 µM (inactive),–
COc1ccc(Cn2c(=O)c3c(n4nnnc24)-c2ccccc2CC32CCCC2)cc1,–,6.41
O=c1c2c(n3nnnc3n1Cc1ccccc1)-c1cc(F)ccc1CC21CCCC1,> 20 µM (inactive),–
